This note sets out measurements from ChEMBL document CHEMBL3232883, “Triaryl-substituted Schiff bases are high-affinity subtype-selective ligands for the estrogen receptor” (J Med Chem, 2014).

The target in assay [1] is T1, Estrogen receptor (Homo sapiens) (UniProt P03372).
T1 sequence (whole entry): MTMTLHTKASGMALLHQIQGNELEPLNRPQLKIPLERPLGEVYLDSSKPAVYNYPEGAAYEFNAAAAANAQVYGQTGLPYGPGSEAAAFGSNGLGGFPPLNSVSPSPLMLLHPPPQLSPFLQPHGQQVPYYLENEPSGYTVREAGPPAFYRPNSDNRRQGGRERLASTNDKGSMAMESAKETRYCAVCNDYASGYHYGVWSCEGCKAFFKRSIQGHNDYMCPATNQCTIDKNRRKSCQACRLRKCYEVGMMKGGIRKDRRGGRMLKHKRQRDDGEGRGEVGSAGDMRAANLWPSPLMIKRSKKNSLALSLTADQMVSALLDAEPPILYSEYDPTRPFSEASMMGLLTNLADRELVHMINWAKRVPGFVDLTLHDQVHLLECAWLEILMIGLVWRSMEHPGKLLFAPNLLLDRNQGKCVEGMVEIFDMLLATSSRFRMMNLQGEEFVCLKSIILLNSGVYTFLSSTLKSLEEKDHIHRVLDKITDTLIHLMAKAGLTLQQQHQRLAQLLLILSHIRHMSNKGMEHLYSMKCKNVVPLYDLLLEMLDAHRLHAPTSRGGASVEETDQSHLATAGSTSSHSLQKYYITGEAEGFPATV
The assay is described as follows: Displacement of [3H]-estradiol from human full-length ERalpha after 18 to 24 hrs by competitive radiometric binding assay relative to estradiol. In general terms: Loss of bound radioactivity is the signal in a displacement assay; it reports binding, not function.

Assay [2] concerns the target T1, Estrogen receptor (Homo sapiens). The assay is described as follows: Agonist activity at ERalpha (unknown origin) expressed in human HepG2 cells assessed as transcriptional activation after 24 hrs by ERE-luciferase reporter gene assay relative to 17beta-estradiol. In kind it is cell-based. In short, it runs like this:
(§1)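 HepG2 cells were cotransfected with a 3×ERE-luciferase reporter (10 μg) plus an ERα or ERβ expression vector (1.6 μg) per 10 cm dish. The next day they were replated at 20 000 cells/well in phenol red-free medium with 10% charcoal-dextran-stripped FBS and held overnight. Cells were then dosed over a 12-point range of 10 μM to 100 pM. Luciferase was read after 24 h, with DMSO set as 0% and the top of the E2 curve as 100%.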
(A reporter such as luciferase makes a cellular process visible.)

Assay [3] has as its target T2, Estrogen receptor beta (Homo sapiens, UniProt Q92731). The assay is described as follows: Agonist activity at ERbeta (unknown origin) expressed in human HepG2 cells assessed as transcriptional activation after 24 hrs by ERE-luciferase reporter gene assay. In kind it is cell-based. In short, it runs like this:
(§2)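 HepG2 cells were grown in DMEM with 10% FBS and transfected with a 3×ERE-luciferase reporter plus an ERα or ERβ expression vector. The next day cells were moved to phenol red-free medium with 10% charcoal-dextran-stripped FBS, plated at 20 000 cells/well and left overnight. Ligand was then added as a 12-point dose curve from 10 μM to 100 pM. Luciferase was read after 24 h, normalized to DMSO as 0% and the top of the E2 curve as 100%.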

Assay [4] is filed under the species Homo sapiens. The assay is described as follows: Selectivity ratio of RBA for human full length ERbeta to RBA for human full-length ERalpha.
Assay [5] deals with T2, Estrogen receptor beta. The assay is described as follows: Agonist activity at ERbeta (unknown origin) expressed in human HepG2 cells assessed as transcriptional activation after 24 hrs by ERE-luciferase reporter gene assay relative to 17beta-estradiol. It counts as cell-based. Summed up:
as §1

In assay [6] the target is T2, Estrogen receptor beta. The assay is described as follows: Displacement of [3H]-estradiol from human full-length ERbeta after 18 to 24 hrs by competitive radiometric binding assay relative to estradiol.
Assay [7] addresses T3, Estrogen receptor (Homo sapiens, UniProt P03372).
T3 sequence (P03372 whole entry): T1 sequence (whole entry)
The assay is described as follows: Agonist activity at ERalpha (unknown origin) expressed in human HepG2 cells assessed as transcriptional activation after 24 hrs by ERE-luciferase reporter gene assay. In kind it is cell-based. In short, it runs like this: as §2

The target of assay [8] is T1, Estrogen receptor (Homo sapiens). The assay is described as follows: Antagonist activity at ERalpha (unknown origin) expressed in human HepG2 cells assessed as inhibition of transcriptional activation after 24 hrs by ERE-luciferase reporter gene assay relative to 17beta-estradiol. It counts as cell-based. Summed up:
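Antagonist mode used HepG2 cells cotransfected with a 3×ERE-luciferase reporter plus an ERα expression vector and steroid-deprived in phenol red-free medium with 10% charcoal-dextran-stripped FBS. Cells received 10 nM estradiol together with increasing compound concentrations across a 10 μM to 100 pM dose curve. Luciferase was measured after 24 h and normalized to DMSO (0%) and the top of the E2 curve (100%).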

Assay [9] concerns the target T2, Estrogen receptor beta. The assay is described as follows: Antagonist activity at ERbeta (unknown origin) expressed in human HepG2 cells assessed as inhibition of 17beta-estradiol-induced transcriptional activation after 24 hrs by ERE-luciferase reporter gene assay. It counts as cell-based. In short, it runs like this:
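ERβ-transfected, steroid-deprived HepG2 cells carrying a 3×ERE-luciferase reporter were co-treated with 10 nM estradiol and test ligand over a range of 10 μM to 100 pM. Luciferase was read after 24 h, with each plate normalized to DMSO (0%) and the maximal E2 response (100%). IC50 and % efficacy were derived from the dose curves.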

Assay [10] relates to HepG2. The assay is described as follows: Agonist activity at ERalpha (unknown origin) harboring N-terminal AF1 domain deleted mutant expressed in human HepG2 cells assessed as transcriptional activation after 24 hrs by ERE-luciferase reporter gene assay. In kind it is cell-based.

Activity calls are given as the source filed them. The calls are words filed in the database; no cut-off is given here.

T2 sequence (Q92731 whole entry): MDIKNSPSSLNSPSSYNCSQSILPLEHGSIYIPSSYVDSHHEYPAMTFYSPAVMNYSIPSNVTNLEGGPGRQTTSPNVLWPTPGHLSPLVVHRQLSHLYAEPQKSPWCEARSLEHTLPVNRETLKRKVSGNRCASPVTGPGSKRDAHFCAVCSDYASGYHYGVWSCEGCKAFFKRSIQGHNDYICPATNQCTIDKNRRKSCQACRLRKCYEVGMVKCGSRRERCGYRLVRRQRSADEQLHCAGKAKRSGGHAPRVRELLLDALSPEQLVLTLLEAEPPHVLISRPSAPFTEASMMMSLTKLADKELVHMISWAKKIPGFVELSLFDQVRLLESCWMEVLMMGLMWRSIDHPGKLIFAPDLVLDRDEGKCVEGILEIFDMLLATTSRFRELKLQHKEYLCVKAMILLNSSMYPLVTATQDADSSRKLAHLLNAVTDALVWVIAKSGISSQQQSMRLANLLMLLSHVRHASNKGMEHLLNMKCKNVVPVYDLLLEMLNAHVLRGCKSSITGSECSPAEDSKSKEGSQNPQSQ

As for `Cc1ccc(/N=C(\c2ccc(O)cc2)c2ccc(O)cc2O)cc1`, the RBA came to 9.12% in [1] and 17.1% in [6]. For the same compound, the Efficacy in assay [2] was found to be 103%; in assay [5] it was 20%; in assay [8], 122%. For the same compound, the concentration giving a half-maximal response (EC50) – broadly, the concentration at which the effect is half-maximal – in assay [3] stood at 10900 nM; in assay [7], 16 nM. For the same compound, the Selectivity ratio in assay [4] is 1.9. For the same compound, in assay [9], the IC50 – broadly, the concentration at which inhibition is half-maximal – was found to be 241 nM. In [10], the result was inactive.
As to `Oc1ccc(/C(=N\c2ccccc2)c2ccc(O)cc2O)cc1`, the figures for the RBA in [1] and in [6] were 14.6% and 18.5%, respectively. The Efficacy in assay [2] came out at 102%; in [5] it was 25%; in [8], 134%. In addition, the EC50 in assay [3] came to 628 nM; in assay [7], 7 nM. Besides, the Selectivity ratio in [4] came out at 1.3. The IC50 in assay [9] came to 6 nM.
Turning to `COc1ccc(/N=C(\c2ccc(O)cc2)c2ccc(O)cc2O)cc1`, the RBA in [1] stood at 10.5%; in [6] it was 5.33%. The Efficacy in assay [2] turned out to be 102%; in [5] it was 38%; in [8] it was 102%. Moreover, the EC50 came out at 276 nM in assay [3] and 17 nM in [7]. The Selectivity ratio in assay [4] stood at 0.5.
On to `Oc1ccc(N=C(c2ccc(O)cc2)c2ccc(O)cc2)cc1`, for which the values for the RBA in [1] and in assay [6] were 1.86% and 0.99%, respectively. In addition, the Efficacy in [2] was 95%; in assay [5], 16%; in [8], 111%. Besides, the EC50 amounted to 332 nM in assay [3] and 14 nM in assay [7]. Besides, the Selectivity ratio in assay [4] was determined as 0.5. Further, the IC50 in assay [9] was 300 nM. Also, in assay [10], the result was inactive.
In the case of `Oc1ccc(/C(=N\c2ccc(Br)cc2)c2ccc(O)cc2O)cc1`, the values for the RBA in assay [1] and in assay [6] were 64.6% and 70.3%, respectively. Moreover, the Efficacy in assay [2] was determined as 113%; in assay [5] it was 24%; in assay [8], 111%. Besides, the EC50 came out at 12500 nM in assay [3] and 9 nM in assay [7]. In assay [4], the Selectivity ratio worked out at 1.1. Further, the IC50 in [9] was 100 nM. Also, the outcome in assay [10] was inactive.
As for `Oc1ccc(/C(=N\c2ccc(Cl)cc2)c2ccc(O)cc2O)cc1`, the RBA in [1] was found to be 15.5%; in [6], 38.1%. For the same compound, the Efficacy in [2] was found to be 114%; in assay [5], 19%; in [8], 123%. The EC50 is 385 nM in [3] and 4 nM in [7]. Moreover, in assay [4], the Selectivity ratio is 2.5. Further, the IC50 in assay [9] was determined as 180 nM. The result in assay [10] was inactive.
In the case of `Cc1ccccc1/N=C(\c1ccc(O)cc1)c1ccc(O)cc1O`, the RBA is 53.3% in [1] and 45.1% in assay [6]. Besides, the results for the Efficacy in assay [2], in assay [5] and in [8] were 111%, 31% and 100%, respectively. For the same compound, the EC50 in [3] turned out to be 2 nM. The Selectivity ratio in assay [4] is 0.9. The IC50 in assay [9] worked out at 16 nM. Further, in assay [10], the result was inactive.
For `Oc1ccc(C(=Nc2ccc(Cl)cc2)c2ccc(O)cc2)cc1`, the values for the RBA in assay [1] and in [6] were 49.2% and 127%, respectively. Moreover, the Efficacy was determined as 114% in assay [2], 9% in assay [5] and 138% in assay [8]. Besides, in assay [4], the Selectivity ratio worked out at 2.6. Moreover, the EC50 in assay [7] came out at 2 nM. Besides, the IC50 in assay [9] came to 9 nM. Further, the outcome in assay [10] was inactive.
